Experimental data gathered from unrelated publications.
Compare with care: the assays were run in different laboratories. pEC50, pIC50, pKd, pKi: −log10 of the molar value.
Adora1: Adenosine receptor A1 (Adora1, Rattus norvegicus, UniProt P25099)
CA9: Carbonic anhydrase 9 (CA9, Homo sapiens, UniProt Q16790)
Melanocortin receptor 5: Melanocortin receptor 5 (Mus musculus, UniProt P41149)
PKN1: Serine/threonine-protein kinase N1 (PKN1, Homo sapiens, UniProt Q16512)
gyrB: DNA gyrase subunit B (gyrB, Escherichia coli, UniProt P0AES6)

With Cc1cnc(-c2ccc(-c3ccc(NC(=O)Nc4c(F)cc(F)cc4F)cc3F)c3c2C(=O)NC3)[nH]1 the pKd was 7.74 (Tyrosine-protein kinase HCK (HCK, Homo sapiens, UniProt P08631); binding; competition with immobilised ligand).
For CC(C)N1CCCn2c1nc1c2c(=O)n(C)c(=O)n1C, the pKi was under 4.60 (Adora1; ligand displacement; radioligand; cell membranes).
COc1ccc(-c2nsc(NC(=O)[C@@H]3C[C@H]3C)c2C)cc1 gave a pEC50 of under 4.60 (Metabotropic glutamate receptor 1 (GRM1, Homo sapiens, UniProt Q13255); calcium signal; agonist).
Cn1cc(-c2ccc(N3CCN(C(=O)c4ccc(S(N)(=O)=O)c(Br)c4)CC3)c3cc[nH]c23)nn1 gave a pIC50 of 7.89 (CA9; enzyme activity; inhibitor).
With CSCC[C@H](NC(=O)[C@@H](N)Cc1ccc(O)cc1)C(=O)N[C@@H](Cc1c[nH]cn1)C(=O)N[C@@H](Cc1ccccc1)C(=O)N[C@@H](CCCNC(=N)N)C(=O)N[C@@H](Cc1c[nH]c2ccccc12)C(=O)N[C@@H](Cc1ccccc1)C(=O)O the pEC50 was 5.96 (Melanocortin receptor 5; reporter gene; agonist).
Cc1nn(-c2ccccc2)c(C)c1C1COCCN1C(=O)c1ccc(Cl)c(S(N)(=O)=O)c1 (centres unmarked) gave a pIC50 of 6.81 (CA9; enzyme activity; inhibitor).
N=C(N)NCCC[C@H](NC(=O)[C@H](CC(=O)O)NC(=O)[C@H](Cc1c[nH]c2ccccc12)NC(=O)[C@H](CCCNC(=N)N)NC(=O)[C@H](Cc1ccccc1)NC(=O)[C@H](Cc1c[nH]cn1)NC(=O)CN)C(=O)N[C@@H](Cc1ccccc1)C(=O)NCC(=O)O has a pEC50 of 6.54 (Melanocortin receptor 5; reporter gene; agonist).
With CCCCNc1ncc2c(-c3ccc(CN4CCN(C)CC4)cc3)cn([C@H]3CC[C@H](O)CC3)c2n1 the pIC50 was 7.28 (PKN1; enzyme activity; inhibitor).
For NS(=O)(=O)c1ccc(NC(=O)COC(=O)c2ccccc2Nc2cccc(C(F)(F)F)c2)cc1, the pIC50 was 7.06 (CA9; enzyme activity; inhibitor).
For N=C(N)NCCC[C@H](NC(=O)[C@H](CC(=O)O)NC(=O)[C@H](Cc1c[nH]c2ccccc12)NC(=O)[C@H](CCCNC(=N)N)NC(=O)[C@H](Cc1ccccc1)NC(=O)[C@@H](N)Cc1c[nH]cn1)C(=O)N[C@@H](Cc1ccccc1)C(=O)O, the pEC50 was 5.73 (Melanocortin receptor 5; reporter gene; agonist).
With CNc1cccc2cc(C(=O)NCCc3ccc(C(=O)O)cc3)c(=O)[nH]c12 the pKd was 7.64 (gyrB; binding; ITC).
CC(=O)Nc1cccc2c1CC(C)N2Cc1ccoc1C(=O)Nc1ccc(S(N)(=O)=O)cc1 (centres unmarked) gave a pIC50 of 7.43 (CA9; enzyme activity; inhibitor).
With CNc1cccc2cc(C(=O)NCCc3cccc(C(=O)O)c3)c(=O)[nH]c12 the pKd was 7.64 (gyrB; binding; ITC).
The pKi of CCCN1CCCn2c1nc1c2c(=O)n(C)c(=O)n1C is reported as 5.41 (Adora1; ligand displacement; radioligand; cell membranes).
With CNc1cccc2cc(C(=O)Nc3ccc(CC(=O)O)cc3)c(=O)[nH]c12 the pKd was 8.33 (gyrB; binding; ITC).
The pIC50 of CC(NC(=O)C(C)N1CCN(C(=O)c2cccc(O)c2)CC1)c1ccc(S(N)(=O)=O)cc1 (centres unmarked) is reported as 6.12 (CA9; enzyme activity; inhibitor).
With CN1CCCn2c1nc1c2c(=O)n(C)c(=O)n1C the pKi was under 4.60 (Adora1; ligand displacement; radioligand; cell membranes).
For Cc1cc(Nc2nc(N[C@@H](C)c3ccc(F)cc3)c(C#N)cc2F)n[nH]1, the pIC50 was 6.67 (PKN1; enzyme activity; inhibitor).
CNc1cccc2cc(C(=O)Nc3cccc(C(=O)O)c3)c(=O)[nH]c12 has a pKd of 7.64 (gyrB; binding; ITC).
For CC(C)CCCC(C)N1CCCn2c1nc1c2c(=O)n(C)c(=O)n1C (centres unmarked), the pKi was 5.11 (Adora1; ligand displacement; radioligand; cell membranes).
For Cc1cc2nc3c(=O)[nH]c(=O)nc-3n(C[C@H](O)[C@H](O)[C@H](O)COP(=O)(O)OP(=O)(O)OC[C@H]3O[C@@H](n4cnc5c(N)ncnc54)[C@H](O)[C@@H]3O)c2cc1C, the pKd was 7.49 (RNA-binding protein 14 (Homo sapiens, UniProt Q96PK6); binding; lysate).
For CNc1cccc2cc(C(=O)Nc3cccc(CC(=O)O)c3)c(=O)[nH]c12, the pKd was 7.43 (gyrB; binding; ITC).
The pIC50 of CNC(=O)c1cccc2oc(C(=O)NC3CCCN(CC(=O)Nc4ccc(S(N)(=O)=O)cc4)C3)cc12 (centres unmarked) is reported as 7.15 (CA9; enzyme activity; inhibitor).
The pKd of O=C(O)c1ccc(NC(=O)c2cc3ccccc3[nH]c2=O)cc1 is reported as 6.14 (gyrB; binding; ITC).
CSCC[C@H](NC(=O)[C@@H](NC(=O)[C@@H](N)Cc1ccc(O)cc1)C(C)C)C(=O)NCC(=O)N[C@@H](Cc1c[nH]cn1)C(=O)N[C@@H](Cc1ccccc1)C(=O)N[C@@H](CCCNC(=N)N)C(=O)N[C@@H](Cc1c[nH]c2ccccc12)C(=O)N[C@@H](CC(=O)O)C(=O)N[C@@H](CCCNC(=N)N)C(=O)N[C@@H](Cc1ccccc1)C(=O)O gave a pEC50 of 6.89 (Melanocortin receptor 5; reporter gene; agonist).
The pIC50 of Cc1cc(C)cc(C(=O)N2CCCC(C(=O)N(C)C(C)c3ccc(S(N)(=O)=O)cc3)C2)c1 (centres unmarked) is reported as 7.22 (CA9; enzyme activity; inhibitor).
CSCC[C@H](N)C(=O)NCC(=O)N[C@@H](Cc1c[nH]cn1)C(=O)N[C@@H](Cc1ccccc1)C(=O)N[C@@H](CCCNC(=N)N)C(=O)N[C@@H](Cc1c[nH]c2ccccc12)C(=O)N[C@@H](CC(=O)O)C(=O)N[C@@H](CCCNC(=N)N)C(=O)N[C@@H](Cc1ccccc1)C(=O)NCC(=O)O has a pEC50 of 7.03 (Melanocortin receptor 5; reporter gene; agonist).
For O=C(Nc1ccc(N2C(=O)c3ccccc3C2=O)c(Cl)c1)c1ncccc1Cl, the pEC50 was under 5.00 (Metabotropic glutamate receptor 4 (GRM4, Homo sapiens, UniProt Q14833); calcium signal; agonist).
CCCCn1c(=O)c2[nH]c(C34CC5CC(CC3C5)C4)nc2n(CCCO)c1=O has a pKi of 9.43 (Adora1; ligand displacement; radioligand; cell membranes).
For N=C(N)NCCC[C@H](NC(=O)[C@H](CC(=O)O)NC(=O)[C@@H](N)Cc1c[nH]c2ccccc12)C(=O)N[C@@H](Cc1ccccc1)C(=O)NCC(=O)O, the pEC50 was under 4.00 (Melanocortin receptor 5; reporter gene; agonist).
CCCC(C)N1CCCn2c1nc1c2c(=O)n(C)c(=O)n1C (centres unmarked) has a pKi of under 4.60 (Adora1; ligand displacement; radioligand; cell membranes).
For N=C(N)NCCC[C@H](NC(=O)[C@H](CC(=O)O)NC(=O)[C@H](Cc1c[nH]c2ccccc12)NC(=O)[C@@H](N)CCCNC(=N)N)C(=O)N[C@@H](Cc1ccccc1)C(=O)NCC(=O)O, the pEC50 was under 4.00 (Melanocortin receptor 5; reporter gene; agonist).
The pIC50 of NS(=O)(=O)c1ccc(C(=O)N2CCCC(CNc3ccc(Cl)cc3)C2)cc1Cl (centres unmarked) is reported as 6.69 (CA9; enzyme activity; inhibitor).
With CC(C)NC[C@@H](C(=O)N1CCN(c2ncnc3c2[C@H](C)C[C@H]3O)CC1)c1ccc(Cl)cc1 the pIC50 was 7.52 (PKN1; enzyme activity; inhibitor).
For N=C(N)NCCC[C@H](N)C(=O)N[C@@H](Cc1ccccc1)C(=O)NCC(=O)O, the pEC50 was under 4.00 (Melanocortin receptor 5; reporter gene; agonist).
